High-throughput results: PubChem BioAssay, several laboratories
Jurkat NFkB inh = lowers PMA/ionomycin-induced NF-kB signal in Jurkat cells; PMA/ionomycin-induced NF-kB luciferase reporter, luminescence; inhibition, % at 4 µM; 0.53% of 330,000 active; AID 435003; in the data active means inhibition above about 50%
GASC-1 inh = blocks human GASC-1 demethylase activity; Q9H3R0; GST-JMJD2C(1-420) H3K9me3 demethylation, DELFIA europium; inhibition, % at 2.35 µM; 0.069% of 330,000 active;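 active means more than half of a compound's replicate wells show inhibition beyond 50%, single wells judged on their own value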;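 further: signal counts dimethyl H3K9 product captured on neutravidin plate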
Target sequence (Q9H3R0 1-420 limits assumed): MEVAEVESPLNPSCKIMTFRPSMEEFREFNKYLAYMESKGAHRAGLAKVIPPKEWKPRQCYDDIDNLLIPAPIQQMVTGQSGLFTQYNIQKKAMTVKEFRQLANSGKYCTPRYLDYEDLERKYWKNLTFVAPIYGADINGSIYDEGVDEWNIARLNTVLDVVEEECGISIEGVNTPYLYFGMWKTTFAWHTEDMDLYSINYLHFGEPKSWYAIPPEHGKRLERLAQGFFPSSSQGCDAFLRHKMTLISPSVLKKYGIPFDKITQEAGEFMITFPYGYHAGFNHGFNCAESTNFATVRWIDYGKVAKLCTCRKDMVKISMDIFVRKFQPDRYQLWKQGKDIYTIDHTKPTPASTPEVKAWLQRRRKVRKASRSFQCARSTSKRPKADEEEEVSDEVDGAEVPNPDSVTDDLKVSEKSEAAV
GalR3 antagonist = blocks the human galanin receptor 3 | inhibition, % at 3 µM | HEK293 GalR3-CNG cAMP membrane potential fluorescence; galR3 body fused to GalR1 C-terminus | O60755 | 0.44% of 360,000 active | AID 651719;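 active means inhibition above the screen-wide average plus 3 SD, cut at about 13% in these data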;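 further: forskolin and galanin both at EC90 stimulate the cells; cAMP rise reported by CNG channel membrane potential dye signal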
Target sequence (O60755 1-299 limits assumed): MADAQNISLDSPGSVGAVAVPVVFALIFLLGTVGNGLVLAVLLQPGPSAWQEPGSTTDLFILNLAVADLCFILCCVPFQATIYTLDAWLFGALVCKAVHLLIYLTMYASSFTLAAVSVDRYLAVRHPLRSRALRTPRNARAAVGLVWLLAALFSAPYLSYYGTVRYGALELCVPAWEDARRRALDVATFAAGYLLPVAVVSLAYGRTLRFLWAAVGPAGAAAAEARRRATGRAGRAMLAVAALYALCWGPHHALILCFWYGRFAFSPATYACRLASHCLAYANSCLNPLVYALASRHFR
697 NFkB inh = lowers PMA/ionomycin-induced NF-kB signal in 697 B cells. 697 B-cell NF-kB luciferase reporter, 16 h. inhibition, % at 4 µM. 0.33% of 330,000 active; in the data active means inhibition above about 35%
NR2E3 ag-1 = activates human photoreceptor nuclear receptor NR2E3; AID 2300; GST-NR2E3/biotin-RetCOR TR-FRET, 1536-well; 0.12% of 320,000 active; inhibition of corepressor binding, % at 4.78 µM;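 active means percent inhibition above the cutoff of mean plus 3 SD of all tested compounds, set per screening campaign, cut at about 20% in these data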
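Test system – NR2E3–RetCOR corepressor complex · Quantity – NR2E3 fusion 1.35 nM · Buffer or medium – Tris pH 7.5 · Incubation – Compound–protein incubation for 5 h at 4 °C · Technique – TR-FRET, Eu(K)-anti-GST donor, streptavidin-D2 acceptor, ex 340, em 617/671 nm · Evaluation – percent inhibition of 671/617 nm emission ratio versus biotin and DMSO controls · Plate – 1536-well format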
NR2E3 ag-2 = activates human NR2E3 receptor; Q9Y5X4; CHO-S Gal4-NCOR/VP16-NR2E3 two-hybrid, luciferase; inhibition of corepressor binding, % at 3.98 µM; 0.35% of 360,000 active; AID 602229;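 active means inhibition above the mean of all tested compounds plus 3 SD, cut at about 70% in these data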;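 further: higher means lower luciferase signal from less NR2E3 corepressor binding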
Jurkat NFkB conf = lowers PMA/ionomycin-induced NF-kB signal in Jurkat cells; shares compounds with Jurkat NFkB inh; Jurkat NF-kB luciferase, 16 h; inhibition, % at 4 µM; 27% of 2,700 active; AID 435020;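 active means inhibition reaching about 45% at 4 µM in either replicate, limit read from the data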
697 NFkB conf = inhibitors of the PMA/ionomycin-induced NF-kB reporter in 697 B cells, retest | 35% of 2,000 active | 697 B-cell NF-kB luciferase, 16 h | AID 449746 | inhibition, % at 4 µM | shares compounds with 697 NFkB inh; in the data active means inhibition mostly above about 28%, no sharp cut-off; inactive means mostly below about 22%
Numbers stand for hits. This is a sample that favours compounds with a hit; in the whole collection about 1.5% have one here.

Cc1ccc(NC2=Nc3ccccc3CS2)cc1 was read as Jurkat NFkB inh inactive, GASC-1 inh inactive, GalR3 antagonist inactive, 697 NFkB inh inactive, NR2E3 ag-1 inactive, NR2E3 ag-2 inactive, Jurkat NFkB conf inactive and 697 NFkB conf inactive.
O=C1c2ccccc2C(=O)N1c1cccnc1 was read as Jurkat NFkB inh 53.0, GASC-1 inh inactive, GalR3 antagonist inactive, 697 NFkB inh 45.4, NR2E3 ag-1 inactive, NR2E3 ag-2 inactive, Jurkat NFkB conf inactive and 697 NFkB conf inactive.
O=C(Nc1ccc2ccccc2c1)c1onc2c1CCCC2 was read as Jurkat NFkB inh inactive, GASC-1 inh inactive, GalR3 antagonist inactive, 697 NFkB inh inactive, NR2E3 ag-1 inactive, NR2E3 ag-2 inactive, Jurkat NFkB conf inactive and 697 NFkB conf inactive.
`Cc1cc(/C=C(/C#N)C(=O)Nc2ccccc2)c(C)n1-c1cccnc1` gave Jurkat NFkB inh inactive, GASC-1 inh inactive, GalR3 antagonist inactive, 697 NFkB inh inactive, NR2E3 ag-1 inactive and NR2E3 ag-2 inactive.
For COc1ccc(-c2noc(CCC(=O)Nc3cccnc3)n2)cc1 the results were Jurkat NFkB inh inactive, GASC-1 inh inactive, GalR3 antagonist inactive, 697 NFkB inh inactive, NR2E3 ag-1 inactive and NR2E3 ag-2 inactive.
`Cc1ccc(C(=O)c2coc3ccc(O)cc23)cc1` gave Jurkat NFkB inh inactive, GASC-1 inh inactive, GalR3 antagonist inactive, 697 NFkB inh inactive, NR2E3 ag-2 inactive and 697 NFkB conf inactive.
`C=CCNC(=O)c1cc(-c2ccc(Br)cc2)on1` gave Jurkat NFkB inh inactive, GASC-1 inh inactive, GalR3 antagonist inactive, 697 NFkB inh inactive, NR2E3 ag-1 inactive, NR2E3 ag-2 inactive and Jurkat NFkB conf inactive.
`Cc1ccc(C)c(NC(=O)c2ccc3ccccc3n2)c1` gave Jurkat NFkB inh inactive, GASC-1 inh inactive, GalR3 antagonist inactive, 697 NFkB inh inactive, NR2E3 ag-1 inactive, NR2E3 ag-2 inactive, Jurkat NFkB conf inactive and 697 NFkB conf inactive.
O=C(Nc1ccc(Cl)cn1)c1ccc2c(Cl)c3c(nc2c1)CCC3 was read as Jurkat NFkB inh inactive, GASC-1 inh inactive, GalR3 antagonist inactive, 697 NFkB inh inactive, NR2E3 ag-1 inactive, NR2E3 ag-2 inactive and Jurkat NFkB conf inactive.
For CCc1cc(C(=O)N2CCc3c([nH]c4ccccc34)C2c2ccc(OC)cc2F)no1 (stereo not drawn) the results were Jurkat NFkB inh inactive, GASC-1 inh inactive, GalR3 antagonist inactive, 697 NFkB inh inactive, NR2E3 ag-1 inactive, NR2E3 ag-2 inactive and 697 NFkB conf inactive.
Cc1ccc(-c2cn(-c3ccccc3)c(=S)[nH]2)cc1C was read as Jurkat NFkB inh inactive, GASC-1 inh inactive, GalR3 antagonist inactive, 697 NFkB inh inactive, NR2E3 ag-1 inactive, NR2E3 ag-2 inactive, Jurkat NFkB conf inactive and 697 NFkB conf inactive.
CN(C)CCCNc1c2ccccc2nc2ccccc12 was read as Jurkat NFkB inh 99, GASC-1 inh inactive, GalR3 antagonist inactive, 697 NFkB inh inactive, NR2E3 ag-1 inactive, NR2E3 ag-2 inactive and Jurkat NFkB conf inactive.
For COCC(C)Nc1ncnc2c1cnn2-c1ccc(Cl)cc1 (stereo not drawn) the results were Jurkat NFkB inh inactive, GASC-1 inh inactive, GalR3 antagonist inactive, 697 NFkB inh inactive, NR2E3 ag-1 inactive, NR2E3 ag-2 inactive and Jurkat NFkB conf inactive.
`CCOc1ccc(-c2nc(CSCC(=O)NC3CCN(Cc4ccccc4)CC3)c(C)o2)cc1` gave GalR3 antagonist inactive and NR2E3 ag-2 inactive.
For Fc1ccccc1CSc1nc2ccccc2[nH]1 the results were Jurkat NFkB inh inactive, GASC-1 inh inactive, GalR3 antagonist inactive, 697 NFkB inh inactive, NR2E3 ag-1 inactive, NR2E3 ag-2 inactive and Jurkat NFkB conf inactive.
C=CC(=O)Nc1ccc(Nc2nc(NC3CCC(N(C)C)CC3)nc3c2ncn3C(C)C)cc1 (stereo not drawn) was read as Jurkat NFkB inh 100.3, GASC-1 inh inactive, 697 NFkB inh 97.1, NR2E3 ag-2 inactive, Jurkat NFkB conf 96.8 and 697 NFkB conf 80.5.
For CCn1c(C)nc2cc(-c3nc4n(n3)Cc3ccccc3-4)ccc21 the results were Jurkat NFkB inh 90.6, GASC-1 inh inactive, 697 NFkB inh 69.9, NR2E3 ag-1 inactive, NR2E3 ag-2 97.2, Jurkat NFkB conf 90.7 and 697 NFkB conf 73.6.
Screening Cc1nn(-c2nc3ccccc3[nH]2)c(N)c1-c1ccccc1 returned Jurkat NFkB inh inactive, GASC-1 inh inactive, GalR3 antagonist inactive, 697 NFkB inh inactive, NR2E3 ag-1 inactive, NR2E3 ag-2 inactive, Jurkat NFkB conf inactive and 697 NFkB conf inactive.
Screening Cc1cc(C(=O)Nc2sc(C)c(-c3ccc(F)cc3)c2C(N)=O)no1 returned Jurkat NFkB inh inactive, GASC-1 inh inactive, GalR3 antagonist inactive, 697 NFkB inh inactive, NR2E3 ag-1 inactive, NR2E3 ag-2 inactive, Jurkat NFkB conf inactive and 697 NFkB conf inactive.
Screening O=C1c2ccccc2C(=O)C1c1nccc2ccccc12 returned Jurkat NFkB inh inactive, GASC-1 inh inactive, GalR3 antagonist inactive, 697 NFkB inh inactive, NR2E3 ag-1 inactive, NR2E3 ag-2 inactive and 697 NFkB conf inactive.
Screening CCN(CC)S(=O)(=O)c1cccc(C(=O)NC(C(=O)NNC(=O)c2ccccc2F)C(C)C)c1 (stereo not drawn) returned GalR3 antagonist inactive and NR2E3 ag-2 inactive.
For Cc1ccc(Cn2ccsc2=NC(=O)CCl)cc1 the results were Jurkat NFkB inh 78, GalR3 antagonist inactive, 697 NFkB inh 94, NR2E3 ag-1 inactive, NR2E3 ag-2 inactive, Jurkat NFkB conf 51 and 697 NFkB conf 98.
`CCOC(=O)c1sc(NC(=O)Nc2ccccc2Cl)cc1C` gave Jurkat NFkB inh inactive, GASC-1 inh inactive, GalR3 antagonist inactive, 697 NFkB inh inactive, NR2E3 ag-1 inactive, NR2E3 ag-2 inactive, Jurkat NFkB conf inactive and 697 NFkB conf inactive.
`COc1cccc(C(=O)Nc2nc3ccccc3s2)c1` gave Jurkat NFkB inh inactive, GASC-1 inh inactive, GalR3 antagonist inactive, 697 NFkB inh inactive, NR2E3 ag-1 inactive, NR2E3 ag-2 inactive, Jurkat NFkB conf inactive and 697 NFkB conf inactive.
Cc1cc(C)c(OCC(=O)NCC2COc3ccccc3O2)c(C)c1 (stereo not drawn) was read as Jurkat NFkB inh inactive, GASC-1 inh inactive, GalR3 antagonist inactive, 697 NFkB inh inactive, NR2E3 ag-1 inactive and NR2E3 ag-2 inactive.
For COc1ccc2nc(NC(=O)c3cccs3)sc2c1 the results were Jurkat NFkB inh inactive, GASC-1 inh inactive, GalR3 antagonist inactive, 697 NFkB inh inactive, NR2E3 ag-1 inactive, NR2E3 ag-2 inactive and 697 NFkB conf inactive.
NS(=O)(=O)c1cccc(C(=O)NC2CCSc3ccccc32)c1 (stereo not drawn) was read as Jurkat NFkB inh inactive, GASC-1 inh inactive, GalR3 antagonist inactive, 697 NFkB inh inactive, NR2E3 ag-1 inactive and NR2E3 ag-2 inactive.
`CC(=O)c1ccc(NC(=O)/C(Cl)=C/c2ccccc2)cc1` gave Jurkat NFkB inh inactive, GASC-1 inh inactive, GalR3 antagonist inactive, 697 NFkB inh inactive, NR2E3 ag-1 inactive and NR2E3 ag-2 inactive.
